# tolC growth inh: E. coli tolC mutant growth inhibition | E. coli BW25113 tolC mutant growth, OD615 | growth inhibition, % at 10 µM (by protocol) | actives 2.2% (n = 65,000) | AID 573;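 active = growth inhibition at or above a cutoff equal to the mean over every tested compound plus 3 SD, cut at about 60% in these data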;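 also: growth measured after 20 h incubation at 37 °C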
#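 Signal: optical density read at 615 nm; Assay system: E. coli ΔtolC::kan strain BW25113; Times: 20 h incubation with compound, 37 °C; Dosing: 10 µM final, single dose.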
# PostGolgi ctrl: inhibits growth of the yeast control strain; efflux-deficient yeast background strain, growth absorbance A615, 16 h; inhibition, % at 10 µM; actives 5% (n = 98,000); AID 738
# PostGolgi yeast: growth inhibition of a yeast mutant, post-Golgi transport screen. post-Golgi transport phenotypic cell assay. inhibition, % at 10 µM. actives 0.9% (n = 98,000);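 also: yeast cells grown in 1536-well plates; yeast grown about 18 h at 30C before absorbance read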
# E coli WT exp: E. coli BW25113 growth inhibition, expanded screen; OD600 absorbance; growth inhibition, % at 100 µM; actives 0.15% (n = 98,000); AID 710;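 active = growth inhibition above about 50% at one test dose, limit read from the data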;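 also: growth measured after 20 h incubation at 37 °C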
# Hits are given with their value; n = inactive; x = no result given. This is a sample that favours compounds with a hit; in the whole collection about 6.3% have one here. Rule as the data show it, unless noted: active = inhibition above about 30%; inactive = the rest.
SMILES,tolC growth inh,PostGolgi ctrl,PostGolgi yeast,E coli WT exp
CN(Cc1ccccc1)Cc1nc2c(c(=O)n(C)c(=O)n2C)n1Cc1ccccc1Cl,n,40,n,n
Fc1ccc(-n2c(Cc3ccccc3)nnc2SCc2nc(-c3cccs3)no2)cc1,69.6,33.5,n,n
CC1Cc2ccccc2N1C(=O)CSc1nnc(-c2ccc(S(=O)(=O)N3CCCC3)cc2)o1 (stereo unspecified),n,n,n,n
Oc1ccc2ccccc2c1/C=N/Nc1nnc(-c2ncc[nH]2)c2ccccc12,x,39,n,n
c1ccc(-c2nc(-n3nc4ccccc4n3)nc3ccccc23)cc1,x,78,n,n
CC(C)Sc1nc2c(c(=O)n1C)SC(C)C2 (stereo unspecified),n,n,n,n
FC(F)(F)c1cc(C(F)(F)F)c2ccc(N3CCN(c4ccc(Cl)cc4)CC3)nc2n1,x,n,n,n
Cc1c(N2C(=O)c3ccccc3C2=O)c(=O)n(-c2ccccc2)n1C,n,n,n,n
COc1ccc(S(=O)(=O)Cc2ccc(C(=O)N3CCN(c4cccc(C)c4)C(C)C3)o2)cc1 (stereo unspecified),n,47,n,n
COC(CN1C(=O)C(O)=C(C(C)=O)C1c1ccccn1)OC (stereo unspecified),x,n,n,n
CCNc1nc(NCC)nc(SCCOC(=O)COc2ccc(Cl)cc2Cl)n1,x,n,n,n
Cc1cc(C)c(Cc2c(C)nc3c(C(=O)NCc4ccco4)cnn3c2C)c(C)c1,x,44,n,n
COC(=O)c1cccc(N(C(=O)c2cnccn2)C(C(=O)NC2CCCCC2)c2cn(C)nc2C)c1 (stereo unspecified),x,n,n,n
O=[N+]([O-])c1c(C(Cl)Cl)nn(-c2ccccc2)c1N1CCCC1,x,31,n,n
O=C(CSc1nnc(-c2ccccc2)n1Cc1ccco1)NCc1ccc2c(c1)OCO2,x,n,n,n
O=C(Nc1ccncc1)c1ccc2c(c1)C(=O)N(C1CCCCC1)C2=O,x,n,n,n
O=C(Nc1ccccc1Cl)c1ccccc1Oc1ccc(C(F)(F)F)cc1[N+](=O)[O-],x,54,n,n
Cc1ccccc1OCC(=O)NCCN1CCCC1,n,35,n,n
O=C(Nc1ccc(Cl)cc1)N1CCC(c2nc(-c3ccc(F)cc3)no2)CC1,72,n,n,n
COC(=O)C1=C(CSCc2ccccc2)NC(=O)NC1c1cc(C)ccc1C (stereo unspecified),x,n,n,n
Cc1ccc(CC(=O)N2CCN(c3cccc(C(F)(F)F)c3)CC2)cc1,x,n,n,n
Cc1ccccc1OCC(=O)NCC1CCCO1 (stereo unspecified),n,n,n,n
COC(=O)CN(c1cccc(F)c1)S(C)(=O)=O,x,n,n,n
Cc1cc(C)n(-c2nc(NC(C)C)nc(NC(C)C)n2)n1,88,n,n,n
Cc1ccc(NC(=O)c2ccc(NS(=O)(=O)c3c(C)noc3C)cc2)cc1C,76,n,n,n
SMILES,tolC growth inh,PostGolgi ctrl,PostGolgi yeast,E coli WT exp
O=c1c2ccccc2c(-c2ccc(Cl)cc2)nn1-c1ccccc1,x,39.7,n,n
COc1ccc(C(=O)/C=C/c2cn(CN3CCN(C)CC3)c3ccccc23)cc1,x,33,n,n
CCc1ccc2[nH]c(=O)c(CN(Cc3ccc4c(c3)OCO4)Cc3nnnn3C3CCCC3)cc2c1,n,n,n,n
O=C(COC(=O)C1(c2ccc(F)cc2)CCCC1)NC1CC1,x,n,n,n
NS(=O)(=O)c1ccc(NCc2ccccc2OCc2ccc(F)cc2)cc1,x,n,n,n
O=C(COc1ccccc1)Nc1nn[nH]n1,n,n,n,n
Clc1cccc(Nc2ncnc3ccc(Br)cc23)c1,x,46.2,n,n
c1ccc2c(N3CCOCC3)nc(-c3ccncc3)nc2c1,x,n,n,n
CCC(CC)C(=O)OCC(=O)Nc1ccc(S(=O)(=O)N2CCOCC2)cc1OC,x,n,n,n
CC(NC(=O)Cc1cccs1)c1ccc2c(c1)OCO2 (stereo unspecified),n,37,n,n
Cc1sc2ncnc(NCCc3ccc(S(N)(=O)=O)cc3)c2c1C,x,n,n,n
CC(C)(C)C(=O)[C@@H]1[C@@H]2C(=O)N(Cc3ccccc3)C(=O)[C@@H]2[C@H]2c3ccccc3C=CN12,x,n,n,n
CCc1cccc(NC(=O)CS(=O)Cc2nc(-c3ccc(C)cc3)oc2C)c1 (stereo unspecified),n,34,n,n
CC(=O)NC(CCS(C)(=O)=O)C(=O)Nc1ccc(C)c(F)c1 (stereo unspecified),n,n,n,n
O=c1c(Cc2ccc(Cl)cc2Cl)c(O)ccn1Cc1ccc(Cl)cc1,x,62,n,n
CCNC(=O)c1c(O)c2ccccc2[nH]c1=O,n,n,n,n
COc1ccc(S(=O)(=O)N2CCN(c3ccc4nnc(-c5ccc(F)cc5)n4n3)CC2)cc1,n,n,n,n
COc1ccc(C/C(O)=C(\C#N)c2nc3ccccc3s2)cc1,74,n,n,n
COc1ccc(CCNC(=O)CN2CCC(C)CC2)cc1OC,x,n,n,n
CCOC(=O)C1=C(CSc2nc3ccccc3s2)NC(=O)NC1c1cc(C)ccc1C (stereo unspecified),x,37,n,n
CC(=O)N1CCCc2cc(S(=O)(=O)NCCC3=CCCCC3)ccc21,n,n,n,n
CC/C(C)=C1\SC(N2CCN(c3cccc(C(F)(F)F)c3)CC2)=NC1=O,x,32,n,n
COc1c2c(nc3occc13)C(CCC(C)(C)O)(OC)C(O)CC2 (stereo unspecified),n,30,n,n
Cc1cc(C)c2c(=O)[nH]c(SCC(=O)N(C)C)nc2n1,x,n,36,n
COc1cc2c(cc1NC(=O)CSc1nnc(Cc3cccs3)n1C)oc1ccccc12,n,35,n,n
SMILES,tolC growth inh,PostGolgi ctrl,PostGolgi yeast,E coli WT exp
CCOc1ccc(-c2nc(N)ncc2-c2ccccc2)c(O)c1,n,49.8,n,n
CCCC1CCC(c2nc(-c3cccnc3)no2)CC1 (stereo unspecified),n,n,n,n
FC(F)(F)c1cc(-c2ccc(Cl)cc2)nc(NCc2cccnc2)n1,x,n,n,n
COc1ccc(Nc2ncc(C(=O)N3CCN(Cc4ccccc4)CC3)c3ccccc23)cc1,x,n,n,n
CN(CC(=O)Nc1ccc(C#N)cc1)Cc1ccc(Cl)cc1,n,n,n,n
O=C1CC(c2cccc(Cl)c2)c2cc3c(cc2N1)CCC3 (stereo unspecified),x,89,n,n
O=C(Nc1ncc(Cc2cc(Cl)ccc2Cl)s1)c1ccc([N+](=O)[O-])cc1,x,31,n,n
O=C(N1CCCCCC1)N1CCN(S(=O)(=O)c2ccccc2)CC1,x,n,n,n
CCCOc1ccc(S(=O)(=O)n2cc(Br)c(=O)[nH]c2=O)cc1,n,42,n,n
NS(=O)(=O)c1ccc(NCc2cc(Cl)ccc2OCc2ccccc2F)cc1,x,39,n,n
O=C(NCc1ccccc1F)C1CCCN1C(=O)NCc1ccccc1 (stereo unspecified),n,n,n,n
CCn1cc(C(=O)NC2CC3CCC2C3)c(=O)c2ccc(C)nc21 (stereo unspecified),n,x,x,x
O=c1c(Cc2ccc(Cl)cc2)c(O)ccn1Cc1cccc(Cl)c1,x,n,n,n
CCOc1ccc(NC(=O)N2CCC(c3ccc(C)cc3)C2)cc1 (stereo unspecified),x,36.0,n,n

# Compound activity deposited in PubChem by SRMLSC.
